16 molecules from PubChem BioAssay can be followed below.

Structures are written as SMILES. Calls of active or inactive are those of the source.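 How the source made its calls, unless noted: active means viability loss from added drug above about 55%, and viability with drug at most 40%, in both replicates (limit read from the data, passing the limit was not always enough); inconclusive means both conditions met in only one replicate; inactive means neither replicate meets both conditions.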

Assay [1] is described as follows: Her2 expression decrease, cell viability multiplex – SKBR3 breast tumor cells, AlphaScreen, ATP viability, primary screen (AID 461;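 active means Her2 level under about 52% in both replicate screens, with viability over 70% of control, limit read from the data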;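 on Her2 level: lower value means less Her2 protein in the cells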;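 on viability: percent of carrier control wells set as 100% viability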). The following applies: SKBR3 Her2 protein level, 18-24 h, measured here: SKBR3 viability, ATP luminescence, at 10 µM.
Assay [2] has as its target Receptor tyrosine-protein kinase erbB-2 (Homo sapiens) (UniProt P04626). The description is as above. The following applies: 18-24 h, at 10 µM, stronger effect = lower value.
Assay [3] in a line: reduced viability of SK-BR-3 breast cancer cells – cell-based, 24 h, human, pilot screen (AID 572;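 active means viability at or below 10% of carrier control in both of two separate runs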;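 further: compound exposure lasted between 18 and 24 h rather than exactly 24 h; 100% = carrier-treated control wells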). The settings on record: SK-BR-3 viability, CellTiter-Glo luminescence, at 10 µM, stronger effect = lower value.
A short description of assay [4]: HUVEC growth inhibition – cell-based, human, primary screen (AID 575;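 active means viability at or below 30% in both replicate assays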;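 further: 100% = median of untreated cell wells with 0.1% DMSO on each plate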). The following applies: HUVEC proliferation, CellTiter-Glo luminescence, 72 h; at 10 µM; stronger effect = lower value. The method in brief: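 System: primary human umbilical vein endothelial cells; Quantity: 1250 endothelial cells in each well; Buffer or medium: supplemented EBM, 2% fetal bovine serum; Doses: one dose, 10 µM final, 0.1% DMSO; Incubation: 72 h compound incubation; Technique: ATP-based CellTiter-Glo luminescent read; Evaluation: percent of median DMSO-control luminescence; Controls: vehicle and MePR control wells.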

Assay [5] can be described thus: H69AR cell proliferation blockers – human, duplicate replicates, primary screen (AID 580;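 active means viability at or under a set limit in both replicates, limit being median viability minus 3 SD, cut at about 48% in these data, passing the limit was not always enough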;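 further: 100% = mean luminescence of untreated wells and 0% = no signal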). The following applies: H69AR lung tumor cells viability, ATP luminescence, 72 h; at 10 µM; stronger effect = lower value.
Assay [6] can be described thus: MRP1 drug-resistance reversers in H69AR cells – cell-based, doxorubicin co-treatment, pilot screen (AID 601). The following applies: CellTiter-Glo, 72 h, at 10 µM; for differential viability (reversal): stronger effect = higher value.
The nature of assay [7]: yeast transport mutant growth inhibition pilot in 384-well plates, post-Golgi transport modulator project (AID 636; in the data active means inhibition above about 31%). The settings on record: absorbance 615 nm, about 18 h, stronger effect = higher value.
The nature of assay [8]: growth suppression of yeast trafficking mutant, preliminary HTS, modulators of trafficking downstream of Golgi apparatus project, 1536-format plate, OD 615 nm (AID 637; in the data active means inhibition above about 30%). The following applies: yeast transport mutant growth, absorbance 615 nm, 18 h; stronger effect = higher value.
Where [9] appears, read: H69AR cells + 2 uM doxorubicin, measured here: viability with 2 uM doxorubicin, stronger effect = lower value.
[10] abbreviates: H69AR cells, compound alone cytotoxicity.

Chain of Receptor tyrosine-protein kinase erbB-2 (Homo sapiens) (P04626 whole entry, looked up): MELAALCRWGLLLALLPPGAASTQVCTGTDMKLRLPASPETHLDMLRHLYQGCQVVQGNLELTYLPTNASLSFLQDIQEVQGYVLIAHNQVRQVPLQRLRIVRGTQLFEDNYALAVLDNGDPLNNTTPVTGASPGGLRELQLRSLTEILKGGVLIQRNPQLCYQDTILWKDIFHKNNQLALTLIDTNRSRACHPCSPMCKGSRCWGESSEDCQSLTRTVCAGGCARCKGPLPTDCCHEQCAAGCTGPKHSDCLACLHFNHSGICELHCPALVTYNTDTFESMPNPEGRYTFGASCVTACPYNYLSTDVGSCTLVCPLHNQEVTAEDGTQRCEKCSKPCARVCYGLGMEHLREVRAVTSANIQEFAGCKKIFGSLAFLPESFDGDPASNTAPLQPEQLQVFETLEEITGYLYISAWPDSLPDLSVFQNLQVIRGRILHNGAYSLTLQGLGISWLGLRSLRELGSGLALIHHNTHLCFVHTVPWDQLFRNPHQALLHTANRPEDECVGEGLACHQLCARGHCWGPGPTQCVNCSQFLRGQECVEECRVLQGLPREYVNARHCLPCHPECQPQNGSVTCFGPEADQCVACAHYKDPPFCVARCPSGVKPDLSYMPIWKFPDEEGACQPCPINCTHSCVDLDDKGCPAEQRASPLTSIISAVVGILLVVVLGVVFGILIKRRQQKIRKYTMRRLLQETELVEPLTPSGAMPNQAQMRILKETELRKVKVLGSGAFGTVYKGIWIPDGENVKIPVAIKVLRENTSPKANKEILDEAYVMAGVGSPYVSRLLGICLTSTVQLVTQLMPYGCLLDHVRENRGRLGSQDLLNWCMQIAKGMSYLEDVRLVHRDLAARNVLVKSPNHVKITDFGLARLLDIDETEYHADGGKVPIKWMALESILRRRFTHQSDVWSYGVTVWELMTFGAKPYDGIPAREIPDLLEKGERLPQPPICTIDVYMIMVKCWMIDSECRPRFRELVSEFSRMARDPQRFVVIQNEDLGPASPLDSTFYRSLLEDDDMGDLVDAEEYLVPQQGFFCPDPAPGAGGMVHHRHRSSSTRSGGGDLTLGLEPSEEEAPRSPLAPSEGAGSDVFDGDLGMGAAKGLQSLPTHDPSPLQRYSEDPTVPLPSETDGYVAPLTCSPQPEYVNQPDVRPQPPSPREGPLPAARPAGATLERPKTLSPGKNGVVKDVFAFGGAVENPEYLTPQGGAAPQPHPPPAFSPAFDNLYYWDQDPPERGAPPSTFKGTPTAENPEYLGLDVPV

With `Cc1cc(C)cc(NC(=O)N2CCC(c3nc4ccccc4o3)CC2)c1`, the viability in assay [1] is 90.5%; in assay [3], 90.5% (inactive); in assay [4], 88.9% (inactive); in assay [5], 94.9% (inactive); in assay [6] (setting [9]), 93.2%; in assay [6] (setting [10]) it was 94.9%. Moreover, the Her2 level in assay [2] was 99% (inactive). The differential viability (reversal) in assay [6] (H69AR cells + 2 uM doxorubicin) was 1.69% (inactive). The inhibition is -4.8% (inactive) in assay [7] and 1.8% (inactive) in assay [8].

Regarding `COc1cc(C(=O)Nc2cccc(-c3nc4cc(C)ccc4o3)c2)cc(OC)c1OC`, the viability in assay [1] was 95%; in assay [3], 95% (inactive); in assay [4] it was 66.8% (inactive); in assay [5] it was 55.7% (inactive); in assay [6] (setting [9]), 51.3%; in assay [6] (setting [10]) it was 55.7%. The Her2 level in assay [2] is 80% (inactive). In addition, the differential viability (reversal) in assay [6] (H69AR cells + 2 uM doxorubicin) is 4.43% (inactive). Also, the results for the inhibition in assay [7] and in assay [8] were -5% (inactive) and 4.76% (inactive), respectively.

`Cc1nc2c(-c3ccccc3)c(C)nn2c(C)c1CCC(=O)O`: the viability was 97.5% in assay [1]; 97.5% (inactive) in assay [3]; 85.5% (inactive) in assay [4]; 86.2% (inactive) in assay [5]; 87% in assay [6] (setting [9]); 86.2% in assay [6] (setting [10]). In addition, in assay [2], the Her2 level was 100% (inactive). Moreover, the differential viability (reversal) in assay [6] (H69AR cells + 2 uM doxorubicin) is -0.87% (inactive). Besides, the inhibition in assay [7] was -4% (inactive); in assay [8] it was 5.57% (inactive).

For the molecule `CSc1nc2c(ccc3ccccc32)o1`, the viability in assay [1] was 114%; in assay [3], 114% (inactive); in assay [4], 92.4% (inactive); in assay [5] it was 90.7% (inactive); in assay [6] (setting [9]), 87.9%; in assay [6] (setting [10]), 90.7%. In addition, the Her2 level in assay [2] is 83.5% (inactive). Besides, in assay [6] (H69AR cells + 2 uM doxorubicin), the differential viability (reversal) is 2.83% (inactive). In addition, the figures for the inhibition in assay [7] and in assay [8] were -1.32% (inactive) and 6.94% (inactive), respectively.

As to `COc1ccc(-c2noc(-c3cc(Cl)ccc3Cl)n2)cc1OC`, the viability in assay [1] is 122%; in assay [3] it was 122% (inactive); in assay [4], 94.9% (inactive); in assay [5], 107% (inactive); in assay [6] (setting [9]), 88.1%; in assay [6] (setting [10]), 107%. In addition, the Her2 level in assay [2] was 78% (inactive). For the same molecule, the differential viability (reversal) in assay [6] (H69AR cells + 2 uM doxorubicin) is 18.4% (inactive). Besides, the inhibition in assay [7] is -2.67% (inactive); in assay [8] it was -4.52% (inactive).

Regarding `Cc1noc(C)c1CSc1nnc2n(-c3ccccc3)c(=O)c3ccccc3n12`, the viability in assay [1] was 72.5%; in assay [3], 72.5% (inactive); in assay [4], 105% (inactive); in assay [5], 81.7% (inactive); in assay [6] (setting [9]), 101%; in assay [6] (setting [10]) it was 81.7%. The Her2 level in assay [2] was 75.5% (inactive). For the same molecule, the differential viability (reversal) in assay [6] (H69AR cells + 2 uM doxorubicin) is -18.9% (inactive). Besides, the inhibition in assay [7] is 2.31% (inactive); in assay [8], -5.83% (inactive).

Regarding `c1cc(-c2nc3ccccc3o2)nc(-c2nc3ccccc3o2)c1`, the viability in assay [1] is 122%; in assay [3], 122% (inactive); in assay [4], 90.9% (inactive); in assay [5], 87.6% (inactive); in assay [6] (setting [9]), 80.2%; in assay [6] (setting [10]), 87.6%. In addition, in assay [2], the Her2 level is 94.5% (inactive). Also, the differential viability (reversal) in assay [6] (H69AR cells + 2 uM doxorubicin) was 7.43% (inactive). Besides, the inhibition was -4.21% (inactive) in assay [7] and 1.83% (inactive) in assay [8].

For `O=C(O)CCCNS(=O)(=O)c1ccc(NCc2ccccc2)c(C(=O)O)c1`, the viability in assay [1] is 87%; in assay [3], 87% (inactive); in assay [4] it was 92.3% (inactive); in assay [5] it was 93% (inactive); in assay [6] (setting [9]) it was 91.4%; in assay [6] (setting [10]), 93%. For the same molecule, the Her2 level in assay [2] was 94% (inactive). The differential viability (reversal) in assay [6] (H69AR cells + 2 uM doxorubicin) is 1.6% (inactive). Also, the figures for the inhibition in assay [7] and in assay [8] were -6.89% (inactive) and 0.83% (inactive), respectively.

For `CC(=O)c1coc2ccc(OCC(=O)O)cc12`, the viability in assay [1] is 104%; in assay [3], 104% (inactive); in assay [4] it was 105% (inactive); in assay [5], 98% (inactive); in assay [6] (setting [9]) it was 92.7%; in assay [6] (setting [10]), 98%. Further, the Her2 level in assay [2] is 90.5% (inactive). For the same molecule, the differential viability (reversal) in assay [6] (H69AR cells + 2 uM doxorubicin) is 5.29% (inactive). In addition, the inhibition in assay [7] was -4% (inactive); in assay [8], -4.26% (inactive).

With `O=C(CCSc1nccn1Cc1ccccc1)N1CCOCC1`, the viability in assay [1] is 107%; in assay [3], 107% (inactive); in assay [4], 103% (inactive); in assay [5], 97% (inactive); in assay [6] (setting [9]) it was 86%; in assay [6] (setting [10]), 97%. The Her2 level in assay [2] was 111% (inactive). Besides, in assay [6] (H69AR cells + 2 uM doxorubicin), the differential viability (reversal) was 11.1% (inactive). In addition, the inhibition in assay [7] was -6.13% (inactive); in assay [8], -0.65% (inactive).

In the case of `Cc1ccc(CN2C(=O)CCC2C(=O)NCCCN2CCC(C)CC2)cc1` (stereo not given), the viability is 98.5% in assay [1]; 98.5% (inactive) in assay [3]; 93.7% (inactive) in assay [4]; 103% (inactive) in assay [5]; 101% in assay [6] (setting [9]); 103% in assay [6] (setting [10]). Moreover, the Her2 level in assay [2] is 88.5% (inactive). Moreover, the differential viability (reversal) in assay [6] (H69AR cells + 2 uM doxorubicin) is 2.18% (inactive). Moreover, the inhibition in assay [7] is -5.73% (inactive); in assay [8] it was 6.89% (inactive).

On to `CCn1nnc(NC(=O)c2ccc(-c3ccc(Cl)cc3)o2)n1`, for which the viability was 87.5% in assay [1]; 87.5% (inactive) in assay [3]; 90% (inactive) in assay [4]; 91.2% (inactive) in assay [5]; 88% in assay [6] (setting [9]); 91.2% in assay [6] (setting [10]). For the same molecule, in assay [2], the Her2 level is 122% (inactive). The differential viability (reversal) in assay [6] (H69AR cells + 2 uM doxorubicin) was 3.21% (inactive). Further, the results for the inhibition in assay [7] and in assay [8] were -6.62% (inactive) and -0.66% (inactive), respectively.

Regarding `CC(C)=CC/C=C1\CCC(C(=O)O)C(C(=O)O)C1` (stereo not given), the viability was 114% in assay [1]; 114% (inactive) in assay [3]; 91.6% (inactive) in assay [4]; 104% (inactive) in assay [5]; 83.2% in assay [6] (setting [9]); 104% in assay [6] (setting [10]). Also, the Her2 level in assay [2] was 104% (inactive). Besides, the differential viability (reversal) in assay [6] (H69AR cells + 2 uM doxorubicin) was 20.5% (inactive). The inhibition in assay [7] was -6.13% (inactive); in assay [8], -0.48% (inactive).

For the molecule `COc1cccc(C2C(C#N)=C(N)OC3=C2C(=O)CCC3)c1OC(=O)c1ccco1` (stereo not given), the viability was 106% in assay [1]; 106% (inactive) in assay [3]; 83.6% (inactive) in assay [4]; 99.7% (inactive) in assay [5]; 86.6% in assay [6] (setting [9]); 99.7% in assay [6] (setting [10]). For the same molecule, the Her2 level in assay [2] is 84% (inactive). Further, in assay [6] (H69AR cells + 2 uM doxorubicin), the differential viability (reversal) was 13.1% (inactive). Also, the inhibition in assay [7] was -4.53% (inactive); in assay [8], 3.71% (inactive).

As for `CSc1nc(C)cc(OCC(=O)N2CCOCC2)n1`, the viability in assay [1] was 130%; in assay [3], 130% (inactive); in assay [4], 99.2% (inactive); in assay [5] it was 92.7% (inactive); in assay [6] (setting [9]), 90.2%; in assay [6] (setting [10]) it was 92.7%. Also, in assay [2], the Her2 level is 112% (inactive). In assay [6] (H69AR cells + 2 uM doxorubicin), the differential viability (reversal) is 2.54% (inactive). The values for the inhibition in assay [7] and in assay [8] were -4.81% (inactive) and 5% (inactive), respectively.

For the molecule `O=c1[nH]c(/C(=N\O)c2ccccc2)no1`, the viability in assay [1] was 93.5%; in assay [3], 93.5% (inactive); in assay [4], 83.2% (inactive); in assay [5], 73.2% (inactive); in assay [6] (setting [9]), 40.7%; in assay [6] (setting [10]), 73.2%. Moreover, the Her2 level in assay [2] is 82% (inactive). For the same molecule, the differential viability (reversal) in assay [6] (H69AR cells + 2 uM doxorubicin) is 32.5% (inactive). Further, the results for the inhibition in assay [7] and in assay [8] were -0.39% (inactive) and 5.74% (inactive), respectively.
